Experimental data from different studies.
Each line is one published result; the experiments were not run side by side.
Target: Tyrosine-protein kinase Fer (FER, Homo sapiens, UniProt P16591)

| Structure (SMILES) | effect on | technique | tested at | remaining binding [%] |
| --- | --- | --- | --- | --- |
| O=C(NC[C@@H]1[C@H]2CN(C(=O)OCc3cc(C(F)(F)F)cc(C(F)(F)F)c3)C[C@@H]12)c1ccc2[nH]nnc2c1 | cell-free assay | competition with immobilised ligand | 1 µM | 97 |
| O=C(c1ccc(Nc2nccc(-c3cc4ccccc4s3)n2)cc1)N1CCC(N2CCCC2)CC1 | binding | competition with immobilised ligand | 1 µM | 100 |
| C[C@@H]1CCN(c2nccc(-c3cnn4ncccc34)n2)C1 | binding | – | 1 µM | 100 |
| O=C(c1ccc(Nc2ncc(Cl)c(-c3cc4ccccc4s3)n2)cc1)N1CCC(N2CCCC2)CC1 | binding | competition with immobilised ligand | 1 µM | 76 |
| CN(CCCC(F)(F)F)c1nccc(-c2cnn3ncccc23)n1 | binding | – | 1 µM | 65 |
| CNC(=O)[C@@H]1CC[C@@H](n2c(-c3ccc4cnccc4c3)nc3ccc(C(=O)NCc4cccc(C(N)=O)c4)cc32)C1 | binding | competition with immobilised ligand | 1 µM | 100 |
| CS(=O)(=O)N1CCCC(NC(=O)[C@H](CCC2CCCCC2)NC(=O)c2ccc(CNC(=O)c3cnc4ccccn34)cc2)C1 (stereo partly drawn) | cell-free assay | competition with immobilised ligand | 0.1 µM | 99 |
| FC(F)(F)Oc1cccc(-c2cnc3ccc(-c4ccncc4)nn23)c1 | cell-free assay | competition with immobilised ligand | 5 µM | 90 |
| CN(C)c1nccc(-c2cnn3ncccc23)n1 | binding | – | 1 µM | 97 |
| CC(=O)N1CCC(c2ccc(C(=O)NC(=N)N)cc2C(F)(F)F)CC1 | cell-free assay | competition with immobilised ligand | 1 µM | 96 |
| Cc1cnc(Nc2ccc(C(=O)N3CCC(N4CCCC4)CC3)cc2)nc1-c1cc2ccccc2s1 | binding | competition with immobilised ligand | 1 µM | 84 |
| CS(=O)(=O)c1cc(C2(NC(=O)c3cncc4c3cnn4-c3ccc(F)cc3)CC2)ccn1 | cell-free assay | competition with immobilised ligand | 1 µM | 100 |
| COc1ncc2cc3ccccc3nc2c1C#N | cell-free assay | competition with immobilised ligand | 5 µM | 100 |
| C[C@@]1(Cc2ccc(C#N)cc2)C(=O)N(c2cc(Cl)cc(Cl)c2)c2ncc(C(=O)NC3(c4nc(C5CCC5)no4)CC3)n21 | cell-free assay | competition with immobilised ligand | 1 µM | 100 |
| O=C(NCC1CCOCC1)c1n[nH]cc1NC(=O)c1c(F)cccc1F | binding | competition with immobilised ligand | 1 µM | 100 |
| c1cnn2ncc(-c3ccnc(N4CCC45COC5)n3)c2c1 | binding | – | 1 µM | 91 |
| c1cncc(-c2cccc(Nc3nccc(NC4CCCCC4)n3)c2)c1 | binding | competition with immobilised ligand | 10 µM | 83 |
| CN(c1nccc(-c2cnn3ncccc23)n1)C1CC1 | binding | – | 1 µM | 100 |
| Nc1ncc2c(n1)-c1c([nH]c3ccc(C#CC4CC4)cc13)CCCC2 | binding | competition with immobilised ligand | 1 µM | 100 |
| CCC(=O)N[C@@H]1CC[C@H](C(=O)N(C)c2ccc(-c3nc4ccccc4o3)cc2)C1 | cell-free assay | competition with immobilised ligand | 1 µM | 99 |
| COc1ccnn2ncc(-c3ccnc(N(C)C)n3)c12 | binding | – | 1 µM | 100 |
